Consider 30 compounds from PubChem BioAssay AID1665 (Sanford-Burnham Center for Chemical Genomics, 2009).

In all, about 190,000 compounds went through this assay and about 590 (0.31%) were called active.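 The calls were made as follows: active = nuclear translocation activity above 50% at 5 µM, with a well cell count of 50 or more; inconclusive = wells under 50 cells across six images, flagged as toxic; inactive = the rest.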 The sample as a whole holds a higher share of actives than the screen did.

The test can be described thus: beta-catenin nuclear localization change in HeLa – imaging, HeLa cells, immunofluorescence, high-content, primary screen (AID 1665).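 As to nuclear translocation activity: per-cell ratio of nuclear to cytoplasmic median beta-catenin stain intensity; plate controls were DMSO negative control for no effect and GSK-3 inhibitor IX positive control for full effect.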 The conditions noted are these: at 5 µM; cell count: HeLa beta-catenin nuclear translocation, measured here: cell count, cytotoxicity flag; nuclear translocation activity: stronger effect = higher value. The method in brief: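 System: Human HeLa cells, endogenous beta-catenin | Compound dosing: 5 µM primary, 0.02–20 µM confirmation | Timing: 24 h compound exposure at 37°C, 5% CO2 | Measured by: Fluorescence imaging of beta-catenin antibody stain plus DAPI | Read-out basis: % activation of per-cell nuclear versus cytoplasmic median beta-catenin signal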
In the case of `COc1ccc(C(C(=O)NC(C)(C)C)N(C(=O)Cn2nnc3ccccc32)c2ccc(C(C)=O)cc2)cc1O` (stereo not given), the cell count worked out at 1370 cells and the nuclear translocation activity was -1% (inactive).

In the case of `CCNC(=O)CCc1nc(-c2ccc(C)cc2)no1`, the cell count stood at 1360 cells and the nuclear translocation activity is -0.5% (inactive).

Consider `Cc1cc(=O)oc2cc(OCCC[n+]3ccccc3)ccc12`, for which the cell count was 1370 cells and the nuclear translocation activity was -1% (inactive).

In the case of `O=C(O)/C=C/c1ccc2c(c1)OCCO2`, the cell count is 1430 cells and the nuclear translocation activity is -1.2% (inactive).

`Cc1ccc(NC(=O)/C(=C\c2ccccc2)NC(=O)c2ccco2)cc1`: the cell count turned out to be 1370 cells and the nuclear translocation activity is 0.2% (inactive).

For the compound `CC(C)c1c(O)nc(SCCOc2ccc(Cl)cc2)[nH]c1=O`, the cell count was 1310 cells and the nuclear translocation activity was 0.9% (inactive).

For the compound `COC(=O)c1sc(SC)c(S(=O)(=O)C(C)C)c1N/N=C(\C#N)S(=O)(=O)c1ccccn1`, the cell count was 1240 cells and the nuclear translocation activity is -2.6% (inactive).

Consider `COc1cc(C=O)ccc1Oc1nnnn1-c1ccccc1`, for which the cell count amounted to 1310 cells and the nuclear translocation activity is -0.4% (inactive).

For `CCOc1cccc(C(=O)Nc2cccnc2)c1`, the cell count was determined as 1110 cells and the nuclear translocation activity is -2.1% (inactive).

For `CCOc1ccccc1NC(=O)CCc1ccc(C)o1`, the cell count was found to be 1160 cells and the nuclear translocation activity was -2% (inactive).

Regarding `COc1cc2nc(Cl)nc(NCCO)c2cc1OC`, the cell count was determined as 1310 cells and the nuclear translocation activity is 0.1% (inactive).

As to `Nc1nnn(CC(=O)N/N=C/c2ccc(O)cc2)n1`, the cell count was determined as 1300 cells and the nuclear translocation activity was -1.2% (inactive).

As to `COC(=O)c1cn(C(=O)c2ccc(Cl)cc2)c2ccccc12`, the cell count was determined as 1100 cells and the nuclear translocation activity was -1.4% (inactive).

Regarding `Cc1cc(=O)[nH]c(S)c1C#N`, the cell count was 1290 cells and the nuclear translocation activity is -0.9% (inactive).

`Cc1cc(C(=O)NNS(=O)(=O)c2ccccc2C(F)(F)F)nn1C(C)(C)C`: the cell count was determined as 1120 cells and the nuclear translocation activity was -2.9% (inactive).

As for `COc1ccc(Nc2oc(-c3ccccc3Cl)nc2C#N)cc1`, the cell count amounted to 210 cells and the nuclear translocation activity is 156% (active).

For the compound `O=C(Nc1nnc(Cc2ccc(Cl)cc2)s1)c1ccncc1`, the cell count is 1270 cells and the nuclear translocation activity was 1% (inactive).

Turning to `Brc1ccc(-c2nn[nH]n2)cc1`, the cell count was 1320 cells and the nuclear translocation activity was 0.9% (inactive).

For the compound `COc1cccc(C2Nc3cccc4cccc(c34)N2)c1`, the cell count was determined as 1290 cells and the nuclear translocation activity was -0.1% (inactive).

Turning to `Cc1ccc(S(=O)(=O)C2(S(=O)(=O)c3ccc(C)cc3)CCCC2)cc1`, the cell count is 297 cells and the nuclear translocation activity was 67.3% (active).

On to `CCN(CC)CCCN=Cc1c(O)n(-c2ccc(C)cc2)c(=O)c2ccccc12`, for which the cell count was 1350 cells and the nuclear translocation activity was -0.1% (inactive).

For the compound `CN(NC(=O)c1ccccc1F)c1nc(C(F)(F)F)nc2ccccc12`, the cell count amounted to 103 cells and the nuclear translocation activity was 155% (active).

Take `Cc1ccc(N=C2NC(=O)/C(=C/C=C/c3ccco3)S2)cc1C`: the cell count amounted to 321 cells and the nuclear translocation activity is 58.6% (active).

Consider `Nc1c(N(CCO)C(=O)C2CCCCC2)c(=O)[nH]c(=O)n1Cc1ccccc1`, for which the cell count stood at 1350 cells and the nuclear translocation activity is 0.2% (inactive).

With `CCn1c(=O)c([N+](=O)[O-])c(NCc2ccc3c(c2)OCO3)c2ccccc21`, the cell count is 1360 cells and the nuclear translocation activity was -0.1% (inactive).

Turning to `COc1cc(/C=N\Nc2nc(-c3cccs3)c(NC(C)=O)s2)ccc1O`, the cell count is 1300 cells and the nuclear translocation activity was 0.1% (inactive).

As for `Cc1c(C(=O)N/N=C/c2ccccc2)[nH]c2c([N+](=O)[O-])cccc12`, the cell count is 474 cells and the nuclear translocation activity was 69.8% (active).

Turning to `Cc1ccccc1N1CCN(CCCOc2ccc3c(C)cc(=O)oc3c2)CC1`, the cell count is 1030 cells and the nuclear translocation activity is 1.9% (inactive).

As to `O=C(O)C(F)(F)C(NCc1ccccc1)c1ccccc1` (stereo not given), the cell count came to 1280 cells and the nuclear translocation activity is 0% (inactive).

For the compound `CN(c1ccccc1)S(=O)(=O)c1ccc(Cl)c(C(=O)OCC(=O)NCc2ccco2)c1`, the cell count was 1260 cells and the nuclear translocation activity was -0.2% (inactive).
